The microsomal CLint is the capacity of the preparation to metabolise the compound, expressed as a volume cleared per time. As usually defined, the logD is lipophilicity at a set pH, counting ionised and neutral species. Read a high logD as higher lipophilicity. One may read the GI50 as the concentration giving 50% growth inhibition. As usually defined, the bioavailability is dose-corrected exposure relative to a reference, in per cent.

Data set [1] in a line: Clearance in human liver microsomes at 1 umol/l after 20 mins by LC/MS/MS analysis. On the technique in general: Microsomes from liver hold many membrane-bound enzymes, among them those of drug oxidation.
A short description of data set [2]: Clearance in mouse liver microsomes at 1 umol/l after 20 mins by LC/MS/MS analysis.
Data set [3] is described as follows: Lipophilicity, log D of the compound at pH 7.4. As to conditions: buffer.
In data set [4] the test system is MDA-MB-231. The data set is described as follows: Growth inhibition of human MDA-MB-231 cells assessed as cell viability after 3 days by CellTitre-Glo Luminescent assay. Type of data set: functional. As to conditions: MDA-MB-231, 72 h.
Data set [5] can be described thus: Oral bioavailability in BALB/cAJcl mouse at 10 mg/kg by LC/MS/MS analysis. Format: ADME, organism-based. As to conditions: in vivo. Summed up:
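Female BALB/cAJcl mice, seven weeks old, were dosed orally at 10 mg/kg and intravenously at 1 mg/mL/kg. Plasma compound concentrations were measured by LC/MS/MS.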

Data set [6] in a line: Permeability of the compound by PAMPA. The note with it: read-out: permeability. Type of data set: ADME.
Data set [7] relates to MDA-MB-231. Description: Antitumor activity against human MDA-MB-231 cells expressing luciferase gene xenografted in athymic nude BALB/cAJcl mouse assessed as tumor growth inhibition at 100 mg/kg, po bid measured on day 14 relative to control. Type of data set: functional. In general terms: Xenograft models place foreign cells or tissue in a host animal.
Data set [8] deals with MDA-MB-231. The data set is described as follows: Antitumor activity against human MDA-MB-231 cells expressing luciferase gene xenografted in po dosed athymic nude BALB/cAJcl mouse assessed as tumor regression administered bid measured on day 14. Type of data set: functional, organism-based.
The subject of data set [9] is MDA-MB-231. Description: Antitumor activity against human MDA-MB-231 cells expressing luciferase gene xenografted in athymic nude BALB/cAJcl mouse assessed as tumor growth inhibition at 30 mg/kg, po bid measured on day 14 relative to control. Type of data set: functional.
For the next data set, the system named is Mus musculus. The data set is described as follows: Toxicity in athymic nude BALB/cAJcl mouse xenografted with human MDA-MB-231 cells expressing luciferase gene at 30 mg/kg, po bid measured on day 14. Format: organism-based. The arrangement: dose 30 mg/kg, route oral. As to conditions: in vivo.

In the case of `CN[C@@H](C)C(=O)N[C@H](C(=O)N1C[C@H]2CCCN2C[C@H]1C(=O)N[C@H]1CCCc2ccccc21)C1CCCCC1`, the microsomal CLint at 20 min, 1 µM is 236 µL/min/mg in data set [1] and 239 µL/min/mg in data set [2].
With `CN[C@@H](C)C(=O)N[C@H](C(=O)N1C[C@H]2CCCN2C[C@H]1C(=O)N[C@@H]1CCOc2ccccc21)c1ccccc1`, the microsomal CLint at 20 min, 1 µM turned out to be 90 µL/min/mg in data set [1] and 129 µL/min/mg in [2]. The pH-dependent lipophilicity (logD) in data set [3] stood at 2.17. Moreover, the GI50 in the data set with MDA-MB-231 [4] stood at 11 nM. The same compound came in with a bioavailability in data set [5] of 33%.
Take `CN[C@@H](C)C(=O)N[C@H](C(=O)N1C[C@H]2C[C@@H](O)CN2C[C@H]1C(=O)N[C@@H]1CCOc2ccccc21)C1CCC(F)(F)CC1`: the microsomal CLint at 20 min, 1 µM in [1] worked out at 4 µL/min/mg. This compound had a logD in [3] of 1.6. In the data set on MDA-MB-231 [4], the 50% growth inhibitory concentration (GI50) is 11 nM.
Regarding `CN[C@@H](C)C(=O)N[C@H](C(=O)N1C[C@H]2CC(F)(F)CN2C[C@H]1C(=O)N[C@@H]1CCOc2ccccc21)C1CCC(F)(F)CC1`, the microsomal CLint at 20 min, 1 µM was determined as 170 µL/min/mg in data set [1] and 147 µL/min/mg in [2]. Moreover, the logD in [3] was 2.56. Also, the concentration for 50% growth inhibition (GI50) with MDA-MB-231 [4] is 8 nM. Also, the bioavailability in [5] came to 21%.
On to `CN[C@@H](C)C(=O)N[C@H](C(=O)N1C[C@H]2CCCN2C[C@H]1C(=O)N[C@@H]1CCOc2ccccc21)C1CCC(F)(F)CC1`, for which the intrinsic metabolic clearance (microsomal CLint) at 20 min, 1 µM worked out at 82 µL/min/mg in [1] and 66 µL/min/mg in data set [2]. Further, in data set [3], the logD is 2.43. Moreover, the GI50 with MDA-MB-231 [4] came to 13 nM. Further, the Papp in data set [6] amounted to 0.3 ×10⁻⁶ cm/s. The bioavailability in data set [5] is 53%.
Turning to `CN[C@@H](C)C(=O)N[C@H](C(=O)N1C[C@H]2CCCN2C[C@H]1C(=O)N[C@@H]1CCC(=O)c2ccccc21)C1CCCCC1`, the microsomal CLint at 20 min, 1 µM in data set [1] was 154 µL/min/mg; in data set [2], 161 µL/min/mg. Besides, the GI50 in the data set with MDA-MB-231 [4] was determined as 21 nM. In [5], this compound showed a bioavailability of 30%.
For `CN[C@@H](C)C(=O)N[C@H](C(=O)N1C[C@H]2CCCN2C[C@H]1C(=O)N[C@@H]1CCOc2ccccc21)C1CCOCC1`, the microsomal CLint at 20 min, 1 µM was determined as 15 µL/min/mg in data set [1] and 21 µL/min/mg in data set [2]. Moreover, in data set [3], the log distribution coefficient (logD) is 1.75. Also, the GI50 in the data set with MDA-MB-231 [4] came out at 20 nM. The bioavailability in data set [5] was 12%.
On to `CN[C@@H](C)C(=O)N[C@H](C(=O)N1C[C@H]2CCCN2C[C@H]1C(=O)N[C@@H]1CCC(F)(F)c2ccccc21)C1CCCCC1`, for which the microsomal CLint at 20 min, 1 µM amounted to 130 µL/min/mg in [1] and 208 µL/min/mg in [2]. For the same compound, in the data set with MDA-MB-231 [4], the GI50 was found to be 18 nM. In addition, the bioavailability in [5] was 26%.
Regarding `CN[C@@H](C)C(=O)N[C@H](C(=O)N1C[C@H]2CCCN2C[C@H]1C(=O)N[C@@H]1CCOc2ccccc21)C1CCCCC1`, the microsomal CLint at 20 min, 1 µM is 128 µL/min/mg in [1] and 116 µL/min/mg in [2]. The compound also showed a logD in [3] of 2.91. Moreover, the concentration for 50% growth inhibition (GI50) in the data set on MDA-MB-231 [4] stood at 5.7 nM. Moreover, the bioavailability in [5] turned out to be 41%.
Turning to `CN[C@@H](C)C(=O)N[C@H](C(=O)N1C[C@@H]2CCCN2C[C@H]1C(=O)N[C@@H]1CCOc2ccccc21)C1CCC(F)(F)CC1`, the microsomal CLint at 20 min, 1 µM was found to be 38 µL/min/mg in [1] and 2 µL/min/mg in data set [2]. This compound also returned a log distribution coefficient (logD) in [3] of 1.94. Further, the GI50 with MDA-MB-231 [4] came to 15 nM. This compound also came in with a bioavailability in data set [5] of 13%.
With `CN[C@@H](C)C(=O)N[C@H](C(=O)N1C[C@H]2CCCN2C[C@H]1C(=O)N[C@H](C)c1ccccc1)C1CCCCC1`, the microsomal CLint at 20 min, 1 µM was 82 µL/min/mg in data set [1] and 115 µL/min/mg in data set [2]. In addition, the 50% growth inhibitory concentration (GI50) in the data set with MDA-MB-231 [4] amounted to 20 nM. In addition, the bioavailability in data set [5] worked out at 63%.
As for `CCO[C@@H]1C[C@@H]2CN(C(=O)[C@@H](NC(=O)[C@H](C)NC)C3CCC(F)(F)CC3)[C@H](C(=O)N[C@@H]3CCOc4ccccc43)CN2C1`, the microsomal CLint at 20 min, 1 µM was determined as 52 µL/min/mg in data set [1] and 40 µL/min/mg in [2]. Besides, the figures for the T/C with MDA-MB-231 [7] and in the data set with MDA-MB-231 [9] were -62% and -53%, respectively. In [3], this compound gave a logD of 2.6. Further, the Activity entry in the data set with MDA-MB-231 [8] was “Dose-dependent effect”; in the data set with Mus musculus, “Non-toxic”. Further, in the data set on MDA-MB-231 [4], the GI50 turned out to be 1.8 nM. Besides, the Papp in data set [6] is 4.4 ×10⁻⁶ cm/s. In data set [5], the bioavailability was 50%.
Turning to `CN[C@@H](C)C(=O)N[C@H](C(=O)N1C[C@H]2CCCN2C[C@H]1C(=O)N[C@@H]1CCCc2ccccc21)C1CCCCC1.Cl.Cl`, the figures for the microsomal CLint at 20 min, 1 µM in [1] and in data set [2] were 218 µL/min/mg and 232 µL/min/mg, respectively. For the same compound, the GI50 in the data set with MDA-MB-231 [4] was 6.2 nM. Further, the bioavailability in data set [5] is 6%.

These data come from ChEMBL document CHEMBL2311403, “Design and synthesis of potent inhibitor of apoptosis (IAP) proteins antagonists bearing an octahydropyrrolo[1,2-a]pyrazine scaffold as a novel proline mimetic” (J Med Chem, 2013).
